Arrestin-AP2 inh = inhibitors of beta-arrestin/AP2 binding, primary screen, biochemical, GPCR trafficking, flow cytometry | FITC-arrestin peptide / GST-AP2 beads; AP2 beta2 appendage carries R879A mutation | AID 504490, 2011 | beta-arrestin 1 C-terminal peptide binding to AP2 beta2-adaptin appendage (human) | actives 0.31% (n = 340,000) | inhibition, % at 10 µM;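 active means inhibition above a set limit, near 3 SD of compounds lacking own fluorescence, cut at about 54% in these data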;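 further: plate controls were DMSO wells for no effect and 5 µM unlabelled arrestin peptide for full effect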
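Test system: GST-tagged AP2 beta2-adaptin appendage (R879A) on 4 µm glutathione beads; also added: fluorescein-tagged arrestin peptide at 50 nM final; timing: 12 min plus 1 h, RT; signal: flow cytometry, FL1 (488/535 nm); read-out: percent drop in bead-associated FITC signal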
Pemphigus Ab inh = inhibitors of pemphigus antibody binding to DSG3, primary screen, biochemical, bead-based, flow cytometry, scFv-GFP | actives 0.48% (n = 310,000) | Desmoglein-3 (Homo sapiens), P32926 | DSG3-coupled beads, scFv-anti-DSG3-GFP binding; stronger effect = lower value | AID 588358, 2011 | binding (percent of control), % at 10 µM;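 active means binding more than 3 SD below its plate's average and above zero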;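 further: hits lower antibody fragment binding to DSG3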
Target sequence (P32926 whole entry, looked up, the tested form may be a part): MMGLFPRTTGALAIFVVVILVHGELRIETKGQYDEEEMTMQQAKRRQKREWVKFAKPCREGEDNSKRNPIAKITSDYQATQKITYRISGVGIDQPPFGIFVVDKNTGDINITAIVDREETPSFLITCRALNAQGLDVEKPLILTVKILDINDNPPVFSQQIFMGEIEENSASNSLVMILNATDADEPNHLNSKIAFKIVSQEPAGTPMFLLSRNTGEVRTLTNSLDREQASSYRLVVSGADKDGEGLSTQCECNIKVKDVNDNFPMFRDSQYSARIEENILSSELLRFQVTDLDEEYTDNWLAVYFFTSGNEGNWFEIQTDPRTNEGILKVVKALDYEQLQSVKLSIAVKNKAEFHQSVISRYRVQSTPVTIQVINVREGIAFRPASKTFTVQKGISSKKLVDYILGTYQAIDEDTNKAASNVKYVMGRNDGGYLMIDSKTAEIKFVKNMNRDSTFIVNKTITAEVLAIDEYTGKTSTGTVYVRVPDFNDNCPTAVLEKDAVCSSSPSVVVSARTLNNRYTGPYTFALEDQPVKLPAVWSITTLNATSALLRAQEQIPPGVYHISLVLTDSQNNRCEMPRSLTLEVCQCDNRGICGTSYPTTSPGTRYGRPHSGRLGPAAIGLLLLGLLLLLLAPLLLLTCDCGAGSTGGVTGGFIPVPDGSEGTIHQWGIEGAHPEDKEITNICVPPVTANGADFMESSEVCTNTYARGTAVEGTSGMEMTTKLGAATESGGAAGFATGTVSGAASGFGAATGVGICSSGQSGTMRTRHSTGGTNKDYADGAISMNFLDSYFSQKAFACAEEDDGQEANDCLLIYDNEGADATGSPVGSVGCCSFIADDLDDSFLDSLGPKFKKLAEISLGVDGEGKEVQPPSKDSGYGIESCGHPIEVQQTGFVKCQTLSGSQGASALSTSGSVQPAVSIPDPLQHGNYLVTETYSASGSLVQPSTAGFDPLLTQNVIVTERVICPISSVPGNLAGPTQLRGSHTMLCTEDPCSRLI
HDAC3 inh = HDAC3 deacetylase inhibitors, primary screen, biochemical, fluorescence, cell-free homogeneous | recombinant HDAC3, fluorogenic peptide/trypsin coupled | inhibition, % at 8.3 µM | Histone deacetylase 3 (Homo sapiens), O15379 | actives 0.15% (n = 320,000); in the data active means inhibition above about 26%, passing the limit was not always enough
T cell HTS = modulators of CD8 T cell-vesicle binding, primary screen, mouse 2C CD8+ T cells, flow cytometry; 2C CD8+ T cell-vesicle binding; stronger effect = lower value; actives 0.068% (n = 330,000); AID 2052, 2009; response (vesicle binding), % at 7 µM;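 active means response, share of CD8 T cells binding vesicles, and their 90th percentile fluorescence all below set limits, cut at about 80% in these data, passing the limit was not always enough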;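 further: values below 100% mean blocked vesicle binding to the CD8+ T cells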
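Test system: purified 2C TCR transgenic mouse naive CD8+ T cells. Probe or stimulus: QL9-peptide-loaded Drosophila micro-vesicles bearing Ld, ICAM-1 and B7-1. Incubation: binding step 1.5 h, 37 °C, antibody labelling 20 min, ice. Measured by: flow cytometry of vesicle-bound cells.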
JMJD2C inh = inhibitors of GASC-1 histone demethylase, primary screen, biochemical, fluorescence, DELFIA europium | GST-JMJD2C(1-420) H3K9me3 demethylation | inhibition, % at 2.35 µM | actives 0.069% (n = 330,000) | Lysine-specific demethylase 4C (Homo sapiens), Q9H3R0;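 active means more than half of a compound's replicate wells show inhibition beyond 50%, single wells judged on their own value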;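 further: signal counts dimethyl H3K9 product captured on neutravidin plate; 0% = median of DMSO wells and 100% = 0.3 times that DMSO median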
LANA-H2B inh = blockers of LANA interaction with H2A/H2B – biochemical, FP readout, HTS, primary screen | Protein LANA1 (Human herpesvirus 8 type P (isolate GK18)), Q9QR71 | cell-free LANA-H2A/H2B peptide, fluorescence polarization | inhibition, % (no concentration beside the values) | actives 0.6% (n = 320,000); in the data active means inhibition mostly above about 10%, no sharp cut-off; inactive means mostly below about 6.7%
* hit, by the source's call; ? = inconclusive; · = no result shown; + = active, no number; ! = a repeat was not active. Compounds with a hit are over-represented: about 1.6% of the library has one in this group of screens.

SMILES | Arrestin-AP2 inh | Pemphigus Ab inh | HDAC3 inh | T cell HTS | JMJD2C inh | LANA-H2B inh
COc1ccc2c(c1)CC(C1(O)C(=O)N(C)c3ccccc31)C2=O (stereo not drawn) | 5 | 95 | 11 | 393 | 51* | -9
CCCc1nc(SCC(=O)c2ccc(F)cc2)c2ccccc2n1 | 44 | 101 | 33* | 167 | -4 | 0
O=C(CCc1c[nH]c2ccccc12)N1CCCCCCC1 | 1 | 120 | 4 | 388 | -30 | 60*
CCOC(=O)c1c(C)oc2cc(Cl)c(O)c(CN(C)C)c12 | -4 | 99 | -4 | 216 | 1 | 2
COCCN(C(=O)COC(=O)Cc1cccc(OC)c1)c1c(N)n(CC(C)C)c(=O)[nH]c1=O | 46 | 104 | -1 | 400 | -5 | -5
COc1ccc(N2CSC3=C(C#N)C(c4cc(OC)c(OC)cc4OC)CC(=O)N3C2)c(OC)c1 (stereo not drawn) | 16 | 98 | 38* | 451 | 2 | 3
COc1ccc(CCNS(=O)(=O)c2ccc(-c3ccc(=O)[nH]n3)o2)cc1OC | 44 | · | 2 | 372 | -15 | 7
COC(=O)c1ccc(/C=N/NC(=O)C2CC(=O)N(c3ccc(F)cc3)C2)cc1 (stereo not drawn) | 39 | 123 | 3 | 235 | 2 | 13*
CC(=O)c1ccc(NC(=O)CCSCCC(=O)Nc2ccc(C(C)=O)cc2)cc1 | 25 | · | 11 | 281 | 15 | 0
O=S(=O)(NCCCCCNS(=O)(=O)c1ccccc1)c1ccccc1 | 30 | 106 | 4 | 282 | -4 | 16*!
COCCn1c(Cc2ccccc2)nnc1SCC(=O)N1CCOCC1 | 2 | 98 | 0 | 318 | 3 | 3
O=C1CCCN2N=C(SCC(=O)Nc3ccc(Cl)cc3)SC2=N1 | -11 | 112 | 6 | 580 | 20 | 1
Brc1cccc(CNCC2CCCO2)c1 (stereo not drawn) | 14 | 106 | -8 | 320 | 7 | -4
NC(=O)c1ccc(N=Nc2c(O)c3ccccc3[nH]c2=O)cc1 | · | · | 6 | 141 | -2 | 1
CCOC(=O)C1C(=O)CC(C)(O)C(C(=O)OCC)C1c1ccc2c(c1)OCO2 (stereo not drawn) | 18 | 97 | -2 | 568 | ? | 178*
CCc1ccc(-c2cc(C(=O)Nc3ccc(S(=O)(=O)NC(C)=O)cc3)c3ccccc3n2)cc1 | -3 | 63* | 6 | 318 | 0 | -1
C=CCC[C@H](Cc1ccc(F)cc1)C(=O)OC[C@H](Cc1c[nH]c2ccccc12)NC(=O)[C@H](CC=C)CC(=O)N(CCO)Cc1ccccc1 | -12 | 103 | 47* | 221 | -1 | -1
O=C(CC1SC(N2CCCCC2)=NC1=O)Nc1ccc(C(=O)NCc2ccccc2)cc1 (stereo not drawn) | 6 | 113 | 7 | 342 | -7 | 1
COc1cccc(CNC(=O)CC(NC(=O)c2ccccc2)c2ccccc2)c1 (stereo not drawn) | 20 | 109 | 4 | 247 | 3 | 32*
Fc1ccccc1N1CCN(C(c2ccccn2)c2nnnn2C2CCCCC2)CC1 (stereo not drawn) | 3 | 83 | -4 | 153 | -7 | 12*
COc1ccc(N2CSC3=C(C#N)C(c4ccc(OC)c(OC)c4)CC(=O)N3C2)c(OC)c1 (stereo not drawn) | 10 | 102 | 40* | 521 | -1 | 2
O=C(Cn1nc(-c2ccccc2)oc1=O)OCC(=O)c1ccccc1 | 22 | 116 | 0 | 288 | 5 | -3
CCC(C)(C)C1CCc2[nH]nc(C(=O)NC(C)C)c2C1 (stereo not drawn) | 25 | 97 | 5 | 566 | 2 | -1
c1ccc(Nc2ccccn2)cc1 | -1 | · | 9 | 304 | -25 | 0
CN(CC(=O)OCC(=O)NCc1ccccc1)S(=O)(=O)c1ccc(F)cc1 | 12 | ? | 4 | 437 | -3 | +
SMILES | Arrestin-AP2 inh | Pemphigus Ab inh | HDAC3 inh | T cell HTS | JMJD2C inh | LANA-H2B inh
Cc1c(C=O)c(=O)n(-c2ccccc2)n1C | 5 | 102 | -6 | 267 | -5 | 5
CC(/C=C/C=C/c1ccccc1)=N\NC(=O)c1cccnc1 | 41 | 101 | 0 | 578 | 2 | 8
O=S(=O)(c1ccccc1)N1CCN(C(c2ccccc2)c2ccc(OC(F)(F)F)cc2)CC1 (stereo not drawn) | -9 | 99 | -2 | 138 | -12 | 0
CC(=O)Nc1ccc(NC(=O)CCCSc2nc3ccccc3[nH]2)cc1 | 2 | 102 | 1 | 291 | 0 | -13
Oc1ccccc1N1CCN(C(=S)Nc2ccc(SC(F)F)cc2)CC1 | -8 | 98 | 7 | 253 | -19 | 23*
CCN(CC(=O)Nc1ccc(Br)cc1)CC(=O)Nc1cc(C)on1 | 42 | 66* | · | · | · | ·
COc1ccc(-n2c(N)c(C(=O)NCC3CCCO3)c3nc4ccccc4nc32)c(OC)c1 (stereo not drawn) | -3 | 73* | -1 | 925 | 24 | -7
Cc1nc2cc(N3CCCCC3)c(NC(=O)c3ccncc3)cc2c(=O)n1Cc1ccccc1 | -4 | 95 | · | · | · | ·
N#C/C(C(=O)Nc1ccc(Cl)cc1)=C(/S)Nc1ccccc1 | -41 | 74* | 7 | 42 | -18 | 0
O=C(/C=C/c1ccccc1)NC(=S)Nc1ccc(N2CCOCC2)cc1 | -4 | 76* | 3 | 414 | 10 | 2
C/C(=N\Nc1nc2ccccc2[nH]1)c1ccc(N2CCOCC2)cc1 | -8 | 107 | 2 | 182 | -16 | 3
O=C(CN1C(=O)C2CC=CCC2C1=O)NCC1COc2ccccc2O1 (stereo not drawn) | -6 | 101 | -8 | 422 | -1 | 51*
CCCCc1ccc(N=N/C(C(=O)Nc2ccc(NC(C)=O)cc2OC)=C(/C)O)cc1 | 18 | 103 | -1 | 76 | 6 | 47*
COc1ccc(CN(C)C(=O)c2ccncc2)c(OC)c1 | -5 | · | 2 | 0 | 11 | 3
COc1ccc(CNC2CCCc3ccccc32)cc1OC (stereo not drawn) | -10 | 104 | -1 | 331 | 12 | 31*
CC(C)C1CC(CCNCc2ccc(N(C)C)cc2)(c2ccccc2)CCO1 (stereo not drawn) | 5 | 128 | 0 | 385 | 0 | 7.2*
O=C(N1CCCC1)N1CCN(S(=O)(=O)c2ccccc2)CC1 | -5 | 120 | -11 | 599 | 82 | -1
Cc1ccc(NC(=S)NC2CCCC2)cc1C | 4 | 99 | 7 | 472 | -2 | 1
CCC1=NN2C(=N)/C(=C\c3ccc(OCc4cc(=O)n5nc(CC)sc5n4)c(OC)c3)C(=O)N=C2S1 | -4 | 62* | · | · | -32 | ·
COc1ccc(NS(=O)(=O)c2cccc(C(=O)NCC(c3ccccc3)N(C)C)c2)cc1 (stereo not drawn) | 0 | 94 | -2 | 472 | -18 | 6

Bioassay records as filed in PubChem BioAssay.
